Experimental findings from ChEMBL document CHEMBL4339225, “Self-assembling Releasable Thiocolchicine-Diphenylbutenylaniline Conjugates” (ACS Med Chem Lett, 2019) are described below.

SMILES strings stand for the structures. Bounds are passed on as bounds.

A short description of series [1]: Drug metabolism assessed as porcine pancreas lipase type 2-mediated 10-(4-(1,2-diphenylbut-1-enyl)phenylamino)-10-oxodecanoic acid formation in presence of pH 7 phosphate buffer by reversed-phase HPLC. Format: ADME, Sus scrofa. The following applies: pig. The gist of the method:
(§1)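 Analytical-scale incubation was run overnight in 15:85 DMSO/phosphate buffer (20 mM, pH 7) with 1% n-BuOH and porcine pancreatic lipase. Starting-material hydrolysis and released products were quantified by reversed-phase HPLC.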

Series [2] is described as follows: Stability assessed as porcine pancreas lipase type 2-mediated drug hydrolysis in presence of pH 7 phosphate buffer by reversed-phase HPLC. In kind it is ADME, Sus scrofa. Conditions: pig, porcine pancreas lipase type 2, pH 7; read-out: Drug degradation; call rule not given here. The gist of the method: as §1
A short description of series [3]: Self-assembling property assessed as polydispersity index by dynamic light scattering method. In kind it is physicochemical.
Series [4] can be described thus: Self-assembling property assessed as zeta potential by dynamic light scattering method. Format: physicochemical.
Series [5] can be described thus: Colloidal stability of the compound in nanoparticle form at 0.5 mg/mL at acidic pH conditions. In kind it is physicochemical. The gist of the method: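 Zeta potential was measured against pH at 0.5 mg/mL nanoparticle concentration and fixed ionic strength (1 mM KCl). pH was adjusted across 2–12 with 0.1 M NaOH or HCl. Hydrodynamic diameter was also followed over the same range.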

Series [6] is described as follows: Self-assembling property assessed as hydrodynamic diameter by dynamic light scattering method. In kind it is physicochemical.
A short description of series [7]: Colloidal stability of the compound in nanoparticle form in Ph 7 PBS at 0.5 mg/mL in presence of 10 to 100 mM KCl. In kind it is physicochemical. Conditions: buffer. Summed up: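 Nanoparticles were held at 0.5 mg/mL in PBS buffered to pH 7.4, with KCl at 0, 10, 25, 50 and 100 mM. Zeta potential and hydrodynamic diameter were recorded at each ionic strength.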

The test system of another series is HepG2. Briefly: Antiproliferative activity against human HepG2 cells assessed as reduction in cell number incubated for 72 hrs. Format: functional. The following applies: HepG2, 72 h.
Another series concerns MCF7. Briefly: Antiproliferative activity against human MCF7 cells assessed as reduction in cell number incubated for 72 hrs. In kind it is functional. Conditions: MCF7, 72 h.
The subject of the next series is HeLa. Briefly: Antiproliferative activity against human HeLa cells assessed as reduction in cell number incubated for 72 hrs. In kind it is functional.
The nature of series [8]: Drug level treated with 9-[4-(1,2-Diphenyl-but-1-enyl)-phenylcarbamoyl]-nonanoic acid 3-{2-acetoxy-5-[((S)-1,2,3-trimethoxy-10-methylsulfanyl-9-oxo-5,6,7,9-tetrahydro-benzo[a]heptalen-7-ylcarbamoyl)-methylcarbamoyloxymethyl]-phenyl}-propyl ester assessed as porcine pancreas lipase type 2-mediated compound formation in presence of pH 7 phosphate buffer by reversed-phase HPLC. Format: ADME, Sus scrofa. Conditions: pig. The gist of the method: as §1

Series [9] is described as follows: Drug level treated with 4-{3-[4-(1,2-Diphenyl-but-1-enyl)-phenylcarbamoyl]-propyldisulfanyl}-butyric acid 3-{2-acetoxy-5-[((S)-1,2,3-trimethoxy-10-methylsulfanyl-9-oxo-5,6,7,9-tetrahydro-benzo[a]heptalen-7-ylcarbamoyl)-methylcarbamoyloxymethyl]-phenyl}-propyl ester assessed as Celite-supported formulation of Pseudomonas cepacia lipase PS-mediated compound formation in presence of pH 7 phosphate buffer by reversed-phase HPLC. Format: ADME.

A short description of series [10]: Drug metabolism assessed as Celite-supported formulation of Pseudomonas cepacia lipase PS-mediated 2-Amino-N-((S)-1,2,3-trimethoxy-10-methylsulfanyl-9-oxo-5,6,7,9-tetrahydro-benzo[a]heptalen-7-yl)-acetamide trifluoroacetic acid formation in presence of pH 7 phosphate buffer by reversed-phase HPLC. Format: ADME.
Series [11] in a line: Stability assessed as Celite-supported formulation of Pseudomonas cepacia lipase PS-mediated drug hydrolysis in presence of pH 7 phosphate buffer by reversed-phase HPLC. Format: ADME. Conditions: read-out: Drug degradation.
Series [12] in a line: Drug metabolism assessed as Celite-supported formulation of Pseudomonas cepacia lipase PS-mediated 4-((4-(4-(1,2-diphenylbut-1-enyl)phenylamino)-4-oxobutyl)disulfanyl)butanoic acid formation in presence of pH 7 phosphate buffer by reversed-phase HPLC. In kind it is ADME.

Regarding `CC/C(=C(\c1ccccc1)c1ccc(NC(=O)CCCCCCCCC(=O)OCCCc2cc(COC(=O)NCC(=O)N[C@H]3CCc4cc(OC)c(OC)c(OC)c4-c4ccc(SC)c(=O)cc43)ccc2OC(C)=O)cc1)c1ccccc1`, in [1], the Drug metabolism result is listed as “Metabolite_Detected”. In series [2], the metabolised came to 85%. Besides, the Activity_index in series [3] worked out at 0.17. Further, the values for the Activity in series [4] and in [6] were -33.51 mV and 412.9 nm, respectively. Besides, the Stability entry in [5] is on record as “Unstable”; in series [7], “Stable”. The GI50 – broadly, the concentration giving 50% growth inhibition – is over 30 µM in the series with HepG2, 870 nM with MCF7 and 4.2 µM with HeLa.

As for `COc1cc2c(c(OC)c1OC)-c1ccc(SC)c(=O)cc1[C@@H](NC(=O)CN)CC2`, the Drug uptake entry in series [8] and in series [9] was “Active” in each case.

For `CC/C(=C(\c1ccccc1)c1ccc(N)cc1)c1ccccc1`, the Drug uptake result in series [8] and in series [9] was “Active” each time. The GI50 with HepG2 was 28.2 µM; with HeLa, over 30 µM.

Consider `CC/C(=C(\c1ccccc1)c1ccc(NC(=O)CCCSSCCCC(=O)OCCCc2cc(COC(=O)NCC(=O)N[C@H]3CCc4cc(OC)c(OC)c(OC)c4-c4ccc(SC)c(=O)cc43)ccc2OC(C)=O)cc1)c1ccccc1`, for which, in [3], the Activity_index is listed as 0.147. In addition, the Activity in series [4] was -46.47 mV; in series [6] it was 344 nm. Also, the Stability entry in series [5] is reported as “Unstable”; in [7], “Stable”. Besides, the Drug metabolism result in [10] and in [12] was “Metabolite_Detected” throughout. For the same compound, the values for the 50% growth inhibitory concentration (GI50) with HepG2, with MCF7 and with HeLa were over 30 µM, 710 nM and 2.8 µM, respectively. The metabolised in series [11] came out at 88%.

For `CC/C(=C(\c1ccccc1)c1ccc(NC(=O)CCCCCCCCC(=O)O)cc1)c1ccccc1`, the Drug uptake result in series [8] was “Active”. Also, the values for the GI50 with HepG2, in the series with MCF7 and with HeLa were 25.6 µM, over 30000 nM and over 30 µM, respectively.

Turning to `CC/C(=C(\c1ccccc1)c1ccc(NC(=O)CCCSSCCCC(=O)O)cc1)c1ccccc1`, the GI50 is over 30 µM in the series on HepG2, over 30000 nM in the series on MCF7 and over 30 µM in the series on HeLa.
